In paper PMC5873441 (Diabetes, Obesity & Metabolism, 2018):
Where two headings read alike, the source gives them in different places.

Tests used:
[1] = assay type: in vivo, human
In short: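 Adults with normal hepatic function or mild, moderate or severe impairment (Child–Pugh), matched for age, sex and weight, each got one 0.5 mg s.c. thigh injection by pen. Plasma was sampled from pre-dose to 840 h and stored at −20°C. Proteins were precipitated, then LC‐MS/MS (0.729–60.8 nmol/L, analogue internal standard). AUC by non-compartmental methods; CL/F = dose/AUC0‐∞. Group ratios vs normal, with 90% CI.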

plasma protein (albumin) = assay type: in vitro ADME, human; settings: surface plasmon resonance, in vitro on blood samples taken prior to dosing; across all hepatic function groups
[2] = Safety and tolerability of a single 0.5 mg dose; assay type: in vivo, human; settings: single s.c. 0.5 mg
In short: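 After one 0.5 mg s.c. thigh dose, participants stayed in-house ≥5 days, then had visits on days 7, 8, 15, 22 and 29 and follow-up on day 36. Monitoring covered adverse events, hypoglycaemic episodes, haematology, biochemistry (amylase, lipase), coagulation, calcitonin, urinalysis, vital signs, physical examination, ECG and fasting plasma glucose.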

[3] = cited from earlier work
[4] = human, single s.c. 0.5 mg, mild hepatic impairment, n = 8

SMILES: CC[C@H](C)[C@H](NC(=O)[C@H](Cc1ccccc1)NC(=O)[C@H](CCC(=O)O)NC(=O)[C@H](CCCCNC(=O)COCCOCCNC(=O)COCCOCCNC(=O)CC[C@H](NC(=O)CCCCCCCCCCCCCCCCC(=O)O)C(=O)O)NC(=O)[C@H](C)NC(=O)[C@H](C)NC(=O)[C@H](CCC(N)=O)NC(=O)CNC(=O)[C@H](CCC(=O)O)NC(=O)[C@H](CC(C)C)NC(=O)[C@H](Cc1ccc(O)cc1)NC(=O)[C@H](CO)NC(=O)[C@H](CO)NC(=O)[C@@H](NC(=O)[C@H](CC(=O)O)NC(=O)[C@H](CO)NC(=O)[C@@H](NC(=O)[C@H](Cc1ccccc1)NC(=O)[C@@H](NC(=O)CNC(=O)[C@H](CCC(=O)O)NC(=O)C(C)(C)NC(=O)[C@@H](N)Cc1cnc[nH]1)[C@@H](C)O)[C@@H](C)O)C(C)C)C(=O)N[C@@H](C)C(=O)N[C@@H](Cc1c[nH]c2ccccc12)C(=O)N[C@@H](CC(C)C)C(=O)N[C@H](C(=O)N[C@@H](CCCNC(=N)N)C(=O)NCC(=O)N[C@@H](CCCNC(=N)N)C(=O)NCC(=O)O)C(C)C [semaglutide]
- AUC0‐last, ER (90% CI) vs no impairment ([1]; estimated ratio mild impairment/no impairment): 0.96 (0.76, 1.20)
- Cmax, ER (90% CI) vs no impairment ([1]; estimated ratio mild impairment/normal function): 0.99 (0.80, 1.23)
- AUC0‐∞, ER (90% CI) vs no impairment ([1]; estimated ratio mild impairment/normal function, single s.c. 0.5 mg): 0.95 (0.77, 1.16)
- AUC0‐last, ER (90% CI) vs no impairment ([1]; estimated ratio moderate impairment/no impairment): 1.03 (0.92, 1.15)
- Cmax, ER (90% CI) vs no impairment ([1]; estimated ratio moderate impairment/normal function): 1.02 (0.88, 1.18)
- AUC0‐∞, ER (90% CI) vs no impairment ([1]; estimated ratio moderate impairment/normal function, single s.c. 0.5 mg): 1.02 (0.93, 1.12)
- AUC0‐last, ER (90% CI) vs no impairment ([1]; estimated ratio severe impairment/no impairment): 0.93 (0.77, 1.13)
- Cmax, ER (90% CI) vs no impairment ([1]; estimated ratio severe impairment/normal function): 1.15 (0.89, 1.48)
- AUC0‐∞, ER (90% CI) vs no impairment ([1]; estimated ratio severe impairment/normal function, single s.c. 0.5 mg): 0.97 (0.84, 1.12)
- AUC0‐last, estimated mean ([1]; human, single s.c. 0.5 mg, plasma LC-MS/MS, no hepatic impairment, n = 18): 2731 nmol^×h/L
- AUC0‐last, estimated mean [1, 4]: 2621 nmol^×h/L
- Tmax, median [1, 4]: 65.9 h
- AUC0‐last, estimated mean ([1]; human, single s.c. 0.5 mg, moderate hepatic impairment, n = 10): 2807 nmol^×h/L
- AUC0‐last, estimated mean ([1]; human, single s.c. 0.5 mg, severe hepatic impairment, n = 7): 2539 nmol^×h/L
- CL/F, geometric mean (CV) ([1]; total apparent clearance, CV in %, severe hepatic impairment, n = 7): 0.043 (10.0) L/h
- median fraction of unbound semaglutide (plasma protein (albumin)): < 1%
- serious adverse events or events leading to participant withdrawal ([2]; all groups): No serious adverse events
- severe hypoglycaemic episodes ([2]; all groups): No severe hypoglycaemic episodes
- changes in vital signs, clinical laboratory assessments, physical examination or ECG ([2]; normal or impaired hepatic function): No clinically relevant changes
- exposure in people with renal impairment vs normal renal function ([3]; after adjusting for specific baseline characteristics): comparable
- administered dose excreted in urine as intact semaglutide ([3]; human, radioactive‐labelled compound): 3.1%
